# Results gathered from unrelated publications.
# Each line is one published result; the experiments were not run side by side.
# Cell line: Vero
# Effect on: cell growth or viability
Structure (SMILES),method,tested at,time,quantity,value
CN(C)c1ncnc2c1ncn2[C@@H]1O[C@H](CCl)[C@@H](NC(=O)[C@H](CSC(c2ccccc2)c2ccccc2)NC(=O)OC(C)(C)C)[C@H]1O,MTT,,,CC50,> 100 µM
COC(=O)COc1c(Cc2cc(C(C)(C)CC(C)(C)C)cc(-n3nc4ccccc4n3)c2OCC(=O)OC)cc(C(C)(C)CC(C)(C)C)cc1-n1nc2ccccc2n1,MTT,10 µM,48 h,viability,89.5%
CO[C@@]12[C@H](COC(N)=O)C3=C(C(=O)C(C)=C(N)C3=O)N1C[C@@H]1N[C@@H]12,resazurin,,,CC50,0.39 µM
O=C(NNC(=O)c1cc2ccccc2s1)c1ccc([N+](=O)[O-])o1,MTT,,48 h,CC50,75 µM
CN1CCN(c2cnc3c(cc(C(=O)NCc4ccc(Cl)cc4)c(=O)n3CC(=O)N3CC(C)(F)C3)n2)C1=O,CCK-8,,5 days,CC50,> 40 µM
O=C(Cn1ccnc1[N+](=O)[O-])NCc1ccccc1,MTT,,,CC50,142 µM
CCCN(CCc1cccs1)[C@H]1CCc2c(O)cccc2C1,resazurin,,,CC50,9.48 µM
CC1(F)CN(C(=O)Cn2c(=O)c(C(=O)NCc3ccc(Cl)cc3)cc3nc(N4CCNC4=O)cnc32)C1,CCK-8,,5 days,CC50,> 40 µM
